Active and inactive are the calls of the source.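 The calls were made as follows: active = inhibition of 30% or more at any tested concentration; inactive = the rest.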

Drawing on PubChem BioAssay AID588696 (Southern Research Specialized Biocontainment Screening …, 2011), this text covers IC50 and inhibition for 59 molecules.

For one experiment, the target named is Aspartyl aminopeptidase (Homo sapiens) (UniProt Q9ULA0). Briefly: hM18AAP (DNPEP) peptidase activity blockade – biochemical, QFRET fluorogenic readout, recombinant enzyme, counter-screen for PfM18AAP inhibitor project, dose response (AID 588696). The following applies: H-Glu-NHMec fluorogenic cleavage. In outline: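 Material: recombinant human hM18AAP enzyme / Amount: 5 µg/mL enzyme / Also added: 0.1 mM H-Glu-NHMec substrate / Doses: twofold dilution series of compound, top dose 100 µM / Schedule: 90 min reaction, room temperature / Measured by: fluorescence at 370/460 nm / Controls: no-enzyme background wells as low-signal control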
Take `Nc1cc(C(=O)c2ccccc2)ccc1O`: the IC50 was 43.5 µM.
On the same count and under the same terms, the same measure for `Oc1ccc(CCNc2cncc3ccccc23)cc1O`: 53.4 µM; for `Oc1ccc(CCNc2ccc3ccccc3c2)cc1O`: 34 µM.
For the molecule `Cc1ccc(-c2nc(-c3ccc(O)c(O)c3)cs2)cc1`, the IC50 was 26.6 µM.
Consider `CCC(C)c1ccc(N)c(O)c1` (centres undefined), for which the IC50 was 44.6 µM.
With `COc1ccc2c(c1)C(=O)C(N)CC2` (centres undefined), the IC50 is 99.8 µM.
For the molecule `CC(C)(C)C(=O)OCc1nc(-c2ccc(O)c(O)c2)cs1`, the IC50 is 33.1 µM.
Regarding `O=C1c2ccc3c4c(ccc(c24)C(=O)N1O)CC3`, the IC50 is 89.2 µM.
The same measure, in the same setting: the same measure for `Oc1ccc(-c2csc(Cc3cc4ccccc4[nH]3)n2)cc1O`: 27.9 µM; for `Oc1ccc(CCNC(c2ccccc2)c2ccccc2)cc1O`: 41.4 µM; for `Oc1ccc(CCNc2cccc3ccccc23)cc1O`: 30.4 µM.
As for `CN(CCc1ccc(O)c(O)c1)c1ccnc2ccccc12`, the IC50 was 31.1 µM.
Same read-out and setting: the same measure for `O=S1(=O)c2ccccc2-c2cc(-c3nc(-c4ccc(O)c(O)c4)[nH]c3-c3ccccc3)ccc21`: 46.1 µM; for `Cc1nc(NCCc2ccc(O)c(O)c2)c2c3c(sc2n1)CCC3`: 52.3 µM.
With `CCOc1cccc(-c2nc(-c3ccc(O)c(O)c3)cs2)c1`, the IC50 was 21.5 µM.
Regarding `Cc1c(-c2ccccc2)[nH]c(-c2ccc(O)c(O)c2)[n+]1O`, the IC50 was 73 µM.
Turning to `O=C1OCCN1CCc1nc(-c2ccc(O)c(O)c2)cs1`, the IC50 was 45.8 µM.

Still in this experiment, the particulars now being: H-Glu-NHMec fluorogenic cleavage, at 50 µM (top of the series).
In the case of `COc1ccc(CCNc2ccnc3ccccc23)cc1OC`, the inhibition result is “inactive”.
In the case of `O=C(O)CCCCNc1c2ccccc2nc2ccccc12`, the inhibition entry was “inactive”.
Regarding `O=C(O)CCCNc1c2ccccc2nc2ccccc12`, the inhibition result was “inactive”.
Regarding `Oc1ccc(CCNc2c3c(nc4ccccc24)CCCC3)cc1O`, the inhibition entry is “inactive”.
As for `O=c1ccc2cc(O)c(O)cc2o1`, the inhibition entry was “inactive”.

Still in this experiment, the particulars now being: H-Glu-NHMec fluorogenic cleavage, at 100 µM (top of the series).
`COc1ccc(CC(=O)O)cc1OC`: the inhibition result was “inactive”.
With `COc1ccc(CCN(C)CCc2ccccc2)cc1OC`, the inhibition result was “inactive”.
Consider `Oc1ccc(CCN2CCc3ccccc3C2)cc1O`, for which the inhibition result was “inactive”.
Turning to `COc1ccc(-c2csc(-c3ccccc3OC)n2)cc1OC`, the inhibition result is “inactive”.
Same read-out and setting: the same measure for `COc1ccc(-c2nc(-c3ccccc3)c(-c3ccccc3)[nH]2)cc1OC`: “inactive”; for `COc1ccc(CNc2c3ccccc3nc3ccccc23)cc1OC`: “inactive”.
Consider `O=c1cc(CO)oc(CN2CCCCC2)c1O`, for which the inhibition result is “inactive”.
Consider `O=C(c1ccco1)N1CCN(Cc2cc(=O)c(O)c[nH]2)CC1`, for which the inhibition result was “inactive”.
Same read-out and setting: next, `NCc1cc2c3c(c(=O)oc2c(O)c1O)CCC3`: “inactive”.
`O=c1cc(CN2CCN(Cc3ccccc3)CC2)c2ccc(O)c(O)c2o1`: the inhibition entry is “inactive”.
The same measure, in the same setting: the same measure for `CCC(C)C(=O)Nc1ccccc1N` (centres undefined): “inactive”; for `COc1ccc(CCNC2CCN(C)CC2)cc1OC`: “inactive”.
`NCCNc1c2ccccc2nc2ccccc12`: the inhibition entry is “inactive”.
On the same count and under the same terms, next, `COc1ccc(CCNc2c3c(nc4ccccc24)CCCC3)cc1OC`: “inactive”.
On to `COc1ccc(CCN2CCc3ccccc3C2)cc1OC`, for which the inhibition entry was “inactive”.
Turning to `Cc1c(O)c(=O)ccn1CCNc1c2ccccc2nc2ccccc12`, the inhibition entry was “inactive”.
For `O=C(c1ccco1)N1CCN(Cc2cc(=O)c(O)co2)CC1`, the inhibition result was “inactive”.
As to `COc1ccc(-c2csc(-c3ccccc3)n2)cc1OC`, the inhibition result was “inactive”.
On the same count and under the same terms, the same measure for `COc1ccc(CCN2CCN(C)CC2)cc1OC`: “inactive”; for `COc1ccc(CCN(C)c2ccncc2)cc1OC`: “inactive”.
Consider `COc1ccc(CCC(=O)O)cc1OC`, for which the inhibition result was “inactive”.
Turning to `Oc1ccc(CCCNc2c3ccccc3nc3ccccc23)cc1O`, the inhibition result was “inactive”.
As for `COc1ccc(CCNc2cccc3ccccc23)cc1OC`, the inhibition result was “inactive”.
With `COc1ccc(CCNC2CCN(Cc3ccccc3)CC2)cc1OC`, the inhibition entry is “inactive”.
Take `Oc1ccc(CCNC2CCN(Cc3ccccc3)CC2)cc1O`: the inhibition result was “inactive”.
`COc1ccc(CCNc2ccncc2)cc1OC`: the inhibition result was “inactive”.
Turning to `COc1ccc(CCNc2cncc3ccccc23)cc1OC`, the inhibition result was “inactive”.
For the molecule `CCC(C)C(=O)Nc1ccccc1O` (centres undefined), the inhibition entry was “inactive”.
As to `CN(CCc1ccc(O)c(O)c1)c1ccncc1`, the inhibition entry was “inactive”.
Still for that read-out and setting: the same measure for `COc1ccc(CCN(C)c2ccnc3ccccc23)cc1OC`: “inactive”; for `COc1ccc(CCNc2ccc3ccccc3c2)cc1OC`: “inactive”; for `COc1ccc(CCNc2c3ccccc3nc3ccccc23)cc1OC`: “inactive”.
For `Oc1ccc(CCNc2c3ccccc3nc3ccccc23)cc1`, the inhibition result was “inactive”.
On to `Cc1c(OCc2ccccc2)c(=O)ccn1CCNc1c2ccccc2nc2ccccc12`, for which the inhibition result was “inactive”.
Same read-out and setting: the same measure for `COc1ccc(CCCNc2c3ccccc3nc3ccccc23)cc1OC`: “inactive”; for `COc1cccc(-c2nc(-c3ccc(OC)c(OC)c3)cs2)c1`: “inactive”.
In the case of `COc1cccc(CCNc2c3ccccc3nc3ccccc23)c1`, the inhibition entry was “inactive”.
